The entries come from a sample that favours hits as a whole.
NALP1 yeast inh: NALP1 inflammasome inhibitors in reconstituted yeast, colorimetric, S. cerevisiae, triplicate retest; S. cerevisiae NALP1/ASC/caspase-1 growth, X-gal OD620, 72 h; inhibition, % at 10 µM; 0.61% of 280,000 active; AID 2071, 2009; in the data active = inhibition mostly above about 24%, no sharp cut-off; inactive = mostly below about 32%
Calb FLC: C. albicans growth inhibition with fluconazole, primary screen, CaCi-2 strain, Alamar Blue fluorescence | growth inhibition, % (test concentration not listed) | C. albicans CaCi-2 + fluconazole, 48 h | AID 1979, 2009 | 0.57% of 300,000 active;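 active = growth inhibition above about 58% in most replicates, limit read from the data, passing the limit was not always enough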;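 also: all wells also contain fluconazole at 8 µg/ml as a sub-toxic cotreatment; 0% = median of DMSO wells and 100% = median of geldanamycin control wells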
PolyA inhibitor: polyadenylation inhibitors in yeast reporter cells, primary screen, luminescence, S. cerevisiae; S. cerevisiae SKY197-pL101 polyadenylation reporter, beta-gal luminescence; efflux-impaired pdr1/pdr3 knockout yeast; score 100 = 6 SD above DMSO; activity score, % at 12 µM; 0.02% of 300,000 active; AID 1875, 2009;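 active = lowest replicate activity score at least 50, where 100 means six control SD above control mean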;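 also: yeast exposed to compound for 9 h at 30 °C; higher score means more reporter readthrough which indicates perturbed polyadenylation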
Lmaj promast: Leishmania major promastigote growth inhibition, primary screen; Leishmania major promastigotes, resazurin fluorescence viability; inhibition, % at 10 µM; 9% of 200,000 active; in the data active = inhibition above about 50%;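 also: promastigotes grown with compound for 44 hours at 28 °C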
T cruzi inh: inhibitors of intracellular T. cruzi growth, primary screen, luminescence, NIH3T3 host cells. T. cruzi beta-gal in NIH3T3, 90 h. 1.4% of 300,000 active. inhibition, % (no concentration beside the values);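 active = mean inhibition across valid replicates above about 55%, limit read from the data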;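 also: signal also drops with host cell toxicity which is not excluded here; 0% = plate median of DMSO wells and 100% = zero luminescence signal; higher percent means less beta-gal luminescence so fewer parasites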
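System: NIH/3T3 fibroblasts plus reporter T. cruzi. Medium: DMEM plus 2% FBS. Probe or stimulus: 5000 reporter trypomastigotes per well. Compound: single 50 nL compound addition per well in DMSO. Incubation: co-culture of at least 90 h after 3 h attachment. Detection: GalScreen β-gal luminescence, detergent lysis, 60 min. Evaluation: parasite load inhibition, %.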
NLRP3 yeast inh: NALP3 inflammasome inhibitors in reconstituted yeast, primary screen, luminescence, uHTS | 0.39% of 330,000 active | AID 2825, 2010 | Yeast reconstituted NLRP3/ASC/caspase-1, beta-gal luminescence, 24 h | inhibition, % at 10 µM;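 active = inhibition of 50% or more; inactive = inhibition below 50%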;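 also: plate controls were induced DMSO wells for no effect and uninduced yeast grown without galactose for full effect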
* hit, by the source's call.

What do the screens show for `CCOC(=O)N1CCC(NC(=O)C2CCN(C(=O)c3cc4oc(C)cc4n3Cc3c(F)cccc3Cl)CC2)CC1`?
NALP1 yeast inh: -10; Calb FLC: 6; PolyA inhibitor: 4; Lmaj promast: 75*; T cruzi inh: 14; NLRP3 yeast inh: 12

What do the screens show for `CCOC(=O)Cc1csc(NC(=O)NC2(C(F)(F)F)Oc3ccccc3O2)n1`?
NALP1 yeast inh: 32; Calb FLC: -2; PolyA inhibitor: 11; Lmaj promast: 90*; T cruzi inh: -21; NLRP3 yeast inh: 4

What do the screens show for `COc1cc(Cl)c(C)cc1NC(=O)COc1ccc(C)nc1[N+](=O)[O-]`?
NLRP3 yeast inh: 21

How did O=C(CN1CCC(C(=O)c2ccc(F)cc2)CC1)Nc1ccc(F)cc1 do in these assays?
NALP1 yeast inh: -2; Calb FLC: -18; PolyA inhibitor: 8; Lmaj promast: 6; T cruzi inh: -10; NLRP3 yeast inh: 4

What do the screens show for `O=C(Nc1ncc(C(F)(F)F)cc1Cl)C1COc2ccccc2O1` (configuration not stated)?
NALP1 yeast inh: 40*; Calb FLC: 0; PolyA inhibitor: 20; Lmaj promast: -9; T cruzi inh: 7; NLRP3 yeast inh: 15

How did COc1cccc(OCC(Cn2cnc3ccccc32)OC(C)=O)c1 (configuration not stated) do in these assays?
NALP1 yeast inh: -3; Calb FLC: -8; PolyA inhibitor: 8; Lmaj promast: 5; T cruzi inh: 5; NLRP3 yeast inh: -9

What do the screens show for `Cc1ccc2nsnc2c1NC(=O)COc1ccccc1F`?
NALP1 yeast inh: 8; Calb FLC: 114*; PolyA inhibitor: 6; Lmaj promast: 3; T cruzi inh: 17; NLRP3 yeast inh: 11

How did CCOc1cc(CNC(C)(C)C)ccc1OCC(=O)Nc1cccc(C(F)(F)F)c1 do in these assays?
NALP1 yeast inh: 8; Calb FLC: 4; PolyA inhibitor: -7; Lmaj promast: 84*; T cruzi inh: 12; NLRP3 yeast inh: 7

What do the screens show for `O=C(c1ccccc1F)N1CCN(C2CCC(c3ccccc3)CC2)CC1` (configuration not stated)?
NALP1 yeast inh: 6; Calb FLC: -7; PolyA inhibitor: -30; Lmaj promast: 97*; T cruzi inh: 31; NLRP3 yeast inh: 7

How did COc1cccc(CN2CCN(CCc3ccccc3)C(CCO)C2)c1OC (configuration not stated) do in these assays?
NALP1 yeast inh: 17; Calb FLC: -3; PolyA inhibitor: -6; Lmaj promast: 20; T cruzi inh: 3; NLRP3 yeast inh: 5

Results for COc1cccc(C(=O)NCC(=O)N/N=C/c2c(C)[nH]c3ccccc23)c1 ?
NALP1 yeast inh: 16; Calb FLC: -34; PolyA inhibitor: 2; T cruzi inh: 3; NLRP3 yeast inh: -1

How did CC(C)(C)NC(=O)COc1ccc(CNCc2cccnc2)cc1 do in these assays?
NALP1 yeast inh: -20; Calb FLC: 15; PolyA inhibitor: -4; Lmaj promast: 89*; T cruzi inh: 15; NLRP3 yeast inh: -1

What do the screens show for `Cc1cc(C)c2c(=O)c(C#N)coc2c1`?
NALP1 yeast inh: -12; Calb FLC: -11; PolyA inhibitor: -6; T cruzi inh: -1; NLRP3 yeast inh: -8

How did CCc1ccc2c(c1)C(=O)c1ccccc1C2=O do in these assays?
NALP1 yeast inh: 12; Calb FLC: -19; PolyA inhibitor: -38; Lmaj promast: -1; T cruzi inh: inconclusive; NLRP3 yeast inh: 4

How did CCN(CC)S(=O)(=O)c1ccc(Oc2ccccc2)cc1 do in these assays?
NALP1 yeast inh: 13; Calb FLC: -43; PolyA inhibitor: -13; Lmaj promast: 99*; T cruzi inh: 6; NLRP3 yeast inh: 19

Results for COC(=O)c1ccccc1NC(=S)N(Cc1ccc2c(c1)OCO2)Cc1cc2cccc(C)c2[nH]c1=O ?
NALP1 yeast inh: 3; Calb FLC: inconclusive; PolyA inhibitor: -12; Lmaj promast: 67*; T cruzi inh: 41; NLRP3 yeast inh: 10

How did CN(C(=O)c1cc(S(=O)(=O)N2CCOCC2)cs1)c1ccccc1 do in these assays?
NALP1 yeast inh: -8; Calb FLC: 11; PolyA inhibitor: 11; T cruzi inh: -10; NLRP3 yeast inh: -4

Results for CCc1ccc(NC(=O)C(C)Oc2nnc(-c3cccs3)c(-c3cccs3)n2)cc1 (configuration not stated) ?
NALP1 yeast inh: 3; Calb FLC: -21; PolyA inhibitor: -6; Lmaj promast: 84*; T cruzi inh: 21; NLRP3 yeast inh: 4

Results for O=C(Nc1ccc(C(F)(F)F)cc1)c1cc(S(=O)(=O)NCC2COc3ccccc3O2)ccc1F (configuration not stated) ?
NALP1 yeast inh: 15; Calb FLC: -6; PolyA inhibitor: -8; Lmaj promast: 12; T cruzi inh: 45; NLRP3 yeast inh: -3

What do the screens show for `COc1ccc2nc(/C(C#N)=C\c3ccc(Oc4ccc([N+](=O)[O-])cn4)cc3)[nH]c2c1`?
NALP1 yeast inh: 24; Calb FLC: 3; PolyA inhibitor: 6; Lmaj promast: 3; T cruzi inh: 34; NLRP3 yeast inh: -3

Results for COCCNC(=O)NC12CC3(C)CC(C)(CC(C)(C3)C1)C2 ?
NALP1 yeast inh: -10; Calb FLC: 5; PolyA inhibitor: -1; Lmaj promast: 12; T cruzi inh: 15; NLRP3 yeast inh: 17

Results for COc1ccc(S(=O)(=O)Cc2ccc(C(=O)N3CCN(C(=O)c4ccco4)CC3)o2)cc1 ?
NALP1 yeast inh: -1; Calb FLC: -2; PolyA inhibitor: 14; Lmaj promast: -4; T cruzi inh: -1; NLRP3 yeast inh: 12

Results for COc1ccc([N+](=O)[O-])cc1NC(=O)C(C)N(C)Cc1ccc(Br)cc1 (configuration not stated) ?
NALP1 yeast inh: 43; Calb FLC: 3; PolyA inhibitor: -3; Lmaj promast: 57*; T cruzi inh: 34; NLRP3 yeast inh: 22

How did CC1(C)CC(=O)C(CS(=O)(=O)c2ccccc2)=C(Cl)C1 do in these assays?
NALP1 yeast inh: 10; Calb FLC: -1; PolyA inhibitor: -7; T cruzi inh: 11; NLRP3 yeast inh: 13

How did CC(C)c1cc(C(C)C)c(S(=O)(=O)NNC(=O)c2ccncc2)c(C(C)C)c1 do in these assays?
NALP1 yeast inh: 13; Calb FLC: 4; PolyA inhibitor: -13; Lmaj promast: 28; T cruzi inh: -14; NLRP3 yeast inh: -5

What do the screens show for `COc1ccc(CCNC2CC(C)N(C)CC2C)cc1OC` (configuration not stated)?
Calb FLC: -4; PolyA inhibitor: 4; Lmaj promast: 69*; T cruzi inh: 9; NLRP3 yeast inh: -6

What do the screens show for `CSc1ccc(CN2CCN(C(=O)c3ccc([N+](=O)[O-])cc3)CC2)cc1`?
NALP1 yeast inh: 12; Calb FLC: -8; PolyA inhibitor: -14; Lmaj promast: 69*; T cruzi inh: 17; NLRP3 yeast inh: 32

Bioassay records deposited in PubChem BioAssay by several laboratories.
